GRK2 aptamer HTS = compounds blocking aptamer binding on GRK2 – biochemical, human GRK2, bead flow cytometry, HTS, primary screen | Beta-adrenergic receptor kinase 1 (Homo sapiens), P25098 | hit rate 0.59% among 330,000 | inhibition of aptamer binding, % at 10 µM | FAM-aptamer displacement from GRK2;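 active = inhibition of aptamer binding above 40%, roughly 3 SD of noise, on plates passing a quality check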;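 note: median bead fluorescence of bound FAM aptamer so fluorescent compounds give negative values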
SUMO1-SIM PPI = modulators of SUMO1 protein-protein interactions, primary screen, biochemical, uHTS; inhibition, % at 20 µM; AID 602429, 2012; hit rate 0.33% among 360,000; SUMO1 binding to a labelled peptide, TR-FRET, 1 h; in the data active = inhibition above about 37%
Scp1 inh = Scp-1 phosphatase inhibitors, primary screen, biochemical, colorimetric, uHTS. Carboxy-terminal domain RNA polymerase II polypeptide A small phosphatase 1 (Homo …. Recombinant Scp1, phosphopeptide, malachite green phosphate absorbance. inhibition, % at 20 µM. hit rate 0.88% among 340,000. AID 493091, 2011;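 active = inhibition above about 50% at 20 µM, limit read from the data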;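 note: plate controls were DMSO wells with enzyme for no effect and wells lacking enzyme for full effect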
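Test system: SCP-1 catalytic domain; Buffer or medium: Acidic Tris acetate buffer with magnesium and detergent; Also added: Phosphorylated 17-residue peptide substrate; Compound: single 20 µM dose, 1% DMSO; Schedule: enzyme reaction 45 min at room temperature, colour 5 min, stabilisation 30 min; Signal: Phosphate-binding colour reagent, absorbance read at 630 nm.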
LMPTP block = LMPTP phosphatase inhibitors, primary screen, biochemical, fluorescence intensity, uHTS | Low molecular weight phosphotyrosine protein phosphatase (Homo sapiens), P24666 | recombinant LMPTP-A, OMFP fluorogenic substrate | inhibition, % at 20 µM | hit rate 0.22% among 360,000 | AID 651560, 2012;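 active = compounds that cut the enzyme signal by at least half of the control window in the single-dose screen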;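 note: plate controls were DMSO wells with enzyme plus substrate for no effect and substrate without enzyme for full effect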
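Test system: LMPTP-A phosphatase enzyme. Amount: LMPTP-A at 0.625 nM final in the reaction. Reagent: OMFP substrate, 400 µM final. Times: 50 min at room temperature. Signal: endpoint fluorescence intensity from OMFP dephosphorylation. Read-out basis: % inhibition. Benchmarks: no-enzyme and uninhibited controls.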
STEP block = STEP phosphatase inhibitors, primary screen, biochemical, fluorescence intensity, uHTS; Tyrosine-protein phosphatase non-receptor type 5 (Homo sapiens), P54829; inhibition, % at 20 µM; hit rate 0.25% among 360,000; recombinant STEP, OMFP fluorogenic substrate;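 active = inhibition at 20 µM, scaled per plate between control wells, above about 37%, limit read from the data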;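 note: 0% = DMSO with enzyme and substrate and 100% = substrate only without enzyme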
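material = STEP tyrosine phosphatase | reagent = fluorogenic phosphatase substrate OMFP at 25 µM final | doses = single compound dose of 20 µM, 1% DMSO final | schedule = 20 min reaction, room temperature, in the dark | measured by = fluorescence, 480/540 nm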
DNMT1 inh = human DNMT1 methyltransferase inhibitors, primary screen, biochemical, molecular beacon, fluorescence, HinP1I cleavage, uHTS. inhibition (reported as % activation of signal), % at 10 µM. DNA (cytosine-5)-methyltransferase 1 (Homo sapiens), P26358. hit rate 0.83% among 360,000. AID 588458, 2011; in the data active = inhibition above about 50%
Target sequence (P26358 504-1616 limits assumed): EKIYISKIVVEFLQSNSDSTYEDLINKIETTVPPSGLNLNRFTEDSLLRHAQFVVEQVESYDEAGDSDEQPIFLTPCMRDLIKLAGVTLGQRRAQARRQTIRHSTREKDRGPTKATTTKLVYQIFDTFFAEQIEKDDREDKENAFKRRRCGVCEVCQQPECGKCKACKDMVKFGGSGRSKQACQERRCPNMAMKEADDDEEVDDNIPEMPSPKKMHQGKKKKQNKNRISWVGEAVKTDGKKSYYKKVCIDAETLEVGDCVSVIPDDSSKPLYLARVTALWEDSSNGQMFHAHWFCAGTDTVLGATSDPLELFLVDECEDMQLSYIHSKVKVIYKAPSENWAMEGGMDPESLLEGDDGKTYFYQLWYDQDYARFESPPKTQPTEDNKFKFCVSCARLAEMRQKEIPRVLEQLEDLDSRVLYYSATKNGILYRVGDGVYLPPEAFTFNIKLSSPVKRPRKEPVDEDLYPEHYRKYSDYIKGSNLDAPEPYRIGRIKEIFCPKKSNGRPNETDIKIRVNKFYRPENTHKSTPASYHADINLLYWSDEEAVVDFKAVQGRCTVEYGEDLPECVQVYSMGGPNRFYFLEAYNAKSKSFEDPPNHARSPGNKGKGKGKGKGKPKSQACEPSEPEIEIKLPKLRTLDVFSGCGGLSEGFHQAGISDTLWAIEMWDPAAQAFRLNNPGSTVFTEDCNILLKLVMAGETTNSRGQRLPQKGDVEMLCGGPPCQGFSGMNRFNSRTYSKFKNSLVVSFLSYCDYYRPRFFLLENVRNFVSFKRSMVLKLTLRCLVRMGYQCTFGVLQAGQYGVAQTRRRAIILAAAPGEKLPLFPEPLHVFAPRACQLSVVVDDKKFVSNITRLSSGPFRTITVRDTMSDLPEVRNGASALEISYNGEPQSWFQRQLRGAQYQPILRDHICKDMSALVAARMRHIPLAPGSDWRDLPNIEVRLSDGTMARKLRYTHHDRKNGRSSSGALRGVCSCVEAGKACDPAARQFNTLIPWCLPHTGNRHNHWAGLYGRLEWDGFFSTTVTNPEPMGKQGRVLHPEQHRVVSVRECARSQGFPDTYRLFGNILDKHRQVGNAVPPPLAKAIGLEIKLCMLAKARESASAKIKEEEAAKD
GRK2 CP1 = GRK2 aptamer-displacing inhibitors, retest, confirmation, biochemical, cherry pick 1, bead flow cytometry. shares compounds with GRK2 aptamer HTS. bead-bound GRK2, FAM-aptamer displacement. aptamer displacement, % at 10 µM. hit rate 4% among 2,000. AID 504451, 2011;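 active = aptamer displacement above 40%, near three times the noise of non-fluorescent compounds, on plates passing quality checks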;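 note: negative values mostly reflect intrinsic compound fluorescence rather than true enhancement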
Aptamer quench = counter-screen for GRK2 aptamer inhibitors: fluorescent aptamer quenchers; 110 tested, under 10 active; AID 504521; shares compounds with GRK2 aptamer HTS; fluorescence change (kMESF span), kMESF (test concentration not listed); Fluorescent RNA aptamer beads, quenching, flow cytometry; active compounds read high;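 active = compounds whose bead fluorescence drops by more than 37 kMESF across the dose range, marking them as dye quenchers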
FAM quench CP1 = counter-screen for GRK2 aptamer inhibitors: fluorescent aptamer quenchers; shares compounds with GRK2 aptamer HTS; Carboxyfluorescein RNA aptamer on beads, flow cytometry quenching; active compounds read low; fluorescence response (% of DMSO), % at 10 µM; 2,000 tested, under 10 active;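 active = compounds that quench the bead-bound fluorescent RNA probe, cutting fluorescence to under half of the solvent control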;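 note: counterscreen run without GRK2 so only probe quenching by compound is measured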
GRK2 confirm 2 = GRK2 aptamer-displacing inhibitors, hit retest, confirmation, biochemical, cherry pick 2, bead flow cytometry. bead-bound GRK2, FAM-aptamer displacement. shares compounds with GRK2 aptamer HTS. 360 tested, under 10 active. inhibition of aptamer binding, % at 10 µM. AID 504782, 2011;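 active = inhibition of aptamer binding above 40%, about triple the noise seen with nonglowing compounds, on plates passing quality control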;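 note: negative values mostly come from compounds that fluoresce themselves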
Aptamer quench3 = fluorescence quenching of FAM-labeled RNA aptamer, dose response, artefact control for GRK2 aptamer inhibitor project, biochemical, flow cytometry, cherry pick 2; 25 tested, under 10 active; shares compounds with GRK2 aptamer HTS; change in fluorescence (kMESF span), kMESF (concentration not given with the values); Streptavidin beads; AID 504819, 2011;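 active = compounds quenching the bead-bound labeled aptamer, with fluorescence dropping by more than 37 kMESF over the dose range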
FAM quench CP2 = quenches fluorescent RNA aptamer, GRK2 hit artifact. shares compounds with GRK2 aptamer HTS. carboxyfluorescein RNA aptamer beads, flow cytometry quenching; active compounds read low. fluorescence response vs DMSO, % at 10 µM. 360 tested, under 10 active;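 active = response vs DMSO under 50%, meaning signal dropped by over half, treated as fluorescence quencher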;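 note: labelled aptamer on streptavidin beads without GRK2 as a quench counter-screen; 100% = bead fluorescence of DMSO wells and lower means quenching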
Scp-1 conf = Scp-1 phosphatase inhibitors, retest, confirmation, biochemical, colorimetric, single concentration. shares compounds with Scp1 inh. recombinant SCP-1 catalytic domain, phosphate release, malachite green absorbance. inhibition, % at 20 µM. hit rate 61% among 2,500. AID 540281, 2011;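 note: plate controls were DMSO with enzyme for no effect and buffer wells lacking enzyme for full effect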
Scp-1 MG ctr = colorimetric readout interference by compounds, confirmation, artefact control for Scp-1 inhibitor project, biochemical, single concentration; shares compounds with Scp1 inh; Colorimetric interference counterscreen, malachite green absorbance 630 nm; apparent inhibition (interference), % at 20 µM; 2,500 tested, under 10 active; AID 540313, 2011;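 note: compounds added after enzyme reaction finished so only phosphate colour detection is probed; plate controls were DMSO wells with completed Scp-1 reaction for no effect and substrate wells lacking enzyme for full effect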
Scp1 DSF = Scp-1 binding by thermal shift, confirmation, orthogonal assay for Scp-1 inhibitor project, biophysical, differential scanning fluorimetry. shares compounds with Scp1 inh. Recombinant SCP1, Sypro Orange thermal shift Tm. thermal shift relative to vanadate control, % at 40 µM. hit rate 25% among 1,500. AID 540329, 2011;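 active = substances whose mean melting-temperature shift, as a percentage of the reference inhibitor's shift, reaches about 5.3%, limit read from the data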;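 note: 0% = Tm of DMSO wells and 100% = Tm with sodium orthovanadate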
DNMT1 confirm = DNMT1 methyltransferase inhibitor retest, confirmation, biochemical, molecular beacon, fluorescence, single concentration; DNMT1 molecular beacon HinP1I cleavage; shares compounds with DNMT1 inh; inhibition, % at 10 µM; hit rate 8% among 2,300;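 active = average inhibition of at least 30% in the single-concentration confirmation test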
Beacon interf = shows spectral interference in the DNMT1 beacon assay | activation (fluorescence interference), % at 10 µM | shares compounds with DNMT1 inh | AID 602387 | hit rate 1% among 2,300 | DNMT1 molecular beacon spectral interference counterscreen, fluorescence 485/520;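 active = activation of at least 30% at 10 µM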;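 note: DNMT1 catalytic domain with a HinP1I cleavage step and a FAM/dabcyl DNA beacon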
Numbers without * were called inactive; . = no result shown. Shown are actives, neighbours in structure and some others; about 2.1% of the full set was active somewhere.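 Rule for the calls, unless noted: active = inhibition of at least 30% at 20 µM; inactive = the rest.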

SMILES | GRK2 aptamer HTS | SUMO1-SIM PPI | Scp1 inh | LMPTP block | STEP block | DNMT1 inh | GRK2 CP1 | FAM quench CP1 | Scp-1 conf | Scp-1 MG ctr | Scp1 DSF | others
CCC(=O)Nc1ccccc1C(=O)C(=O)Nc1ccccc1 | 40 | -4 | -2 | -3 | -2 | 3 | -2 | 97 | . | . | .
O=C(O)c1cccc(-n2cccc2/C=C/[N+](=O)[O-])c1 | 51* | 68* | 85* | 5 | 21 | 89* | 30 | 99 | . | . | . | DNMT1 confirm=5;Beacon interf=-1
CCc1ccccc1NC(=O)CCS(=O)(=O)c1ccc(OC)cc1 | 53* | 14 | 55* | 0 | 9 | 45 | 27 | 99 | 48* | -13 | -7 | Aptamer quench=2.8;Aptamer quench3=0.3
O=C1CC(N2CCN(c3ccccc3)CC2)C(=O)N1c1cccc(Cl)c1 (stereo not given) | 43* | 5 | -10 | -1 | -3 | 71* | 3 | 96 | . | . | . | DNMT1 confirm=1;Beacon interf=77*
Cc1cccc(N2CC(C(=O)Nc3cccc(S(=O)(=O)N4CCCCC4)c3)CC2=O)c1C (stereo not given) | 2 | 17 | -6 | 2 | -3 | -2 | -3 | 98 | . | . | .
O=C(c1ccc(Cl)c(S(=O)(=O)N2CCc3ccccc3C2)c1)N1CCN(c2ccccc2)CC1 | 0 | -1 | -4 | 3 | 0 | -5 | 0 | 102 | . | . | .
CC(CNc1ccccc1O)C(=O)O (stereo not given) | 62* | -3 | 73* | -1 | -1 | 64* | . | . | 43* | -17 | -3 | GRK2 confirm 2=25;FAM quench CP2=108;DNMT1 confirm=2;Beacon interf=0
CC(=O)Nc1nc2c(ccc3ccccc32)s1 | 2 | 6 | 72* | -1 | -2 | -4 | . | . | 6 | -8 | . | GRK2 confirm 2=13;FAM quench CP2=101
COc1ccc(NC(=O)C2(C)CCN2Cc2ccc(OC)c3ccccc23)cc1OC (stereo not given) | . | 2 | . | 0 | 0 | -6 | . | . | . | . | .
CC(=O)Oc1ccc(/C=N/NS(=O)(=O)c2ccccc2)cc1 | 0 | -6 | -4 | 0 | 0 | -4 | . | . | . | . | .
O=C(C1CCOCC1)N1CCCC(N2CCN(c3cccc(C(F)(F)F)c3)CC2)C1 (stereo not given) | 0 | 3 | -6 | 0 | -5 | 0 | . | . | . | . | .
C=CCOc1ccc(C(c2c(C(=O)O)[nH]c3ccccc23)c2c(C(=O)O)[nH]c3ccccc23)cc1 | 79* | 15 | -19 | 2 | -4 | 86* | 1 | 117 | . | . | . | DNMT1 confirm=14;Beacon interf=-1
O=C(O)c1ccccc1-c1c2cc(I)c(=O)c(I)c-2oc2c(I)c(O)c(I)cc12 | 61* | 69* | 77* | 22 | -75 | 34 | 80* | 96 | 65* | -23 | 164* | Aptamer quench=8.8
O=C(Cn1cnc2scc(-c3cccc([N+](=O)[O-])c3)c2c1=O)NCc1ccco1 | 88* | -7 | 78* | 21 | 8 | 83* | 7 | 94 | 70* | -11 | 11* | DNMT1 confirm=16;Beacon interf=-1
CC(Oc1ccccc1)c1ccnn1S(C)(=O)=O (stereo not given) | 38 | -1 | -1 | 0 | 1 | 3 | 1 | 98 | . | . | .
Cc1ccc(O)c(C(=O)c2cnc3c(c2)CN(C)C(=O)N3)c1 | 0 | -6 | -5 | -1 | -4 | -3 | . | . | . | . | .
O=C(c1cccs1)N1CCN(C(=O)c2cccs2)C1=S | . | -1 | -13 | -1 | 0 | 0 | . | . | . | . | .
NS(=O)(=O)c1ccc(CNC(=O)Cc2ccc(S(=O)(=O)N3CCOCC3)s2)cc1 | 0 | -4 | -7 | 0 | -2 | -1 | . | . | . | . | .
CCOc1cc(N2CCOCC2)c(OCC)cc1NC(=O)c1cccc(S(=O)(=O)N2CCOCC2)c1 | 30 | 6 | 7 | -1 | 2 | 5 | 1 | 97 | . | . | .
CCn1c(C)[n+](Cc2ccccc2)c2ccc(Cl)cc21 | 0 | -2 | 1 | 1 | -1 | -1 | . | . | . | . | .
O=[n+]1c2c(n([O-])c3cc(F)ccc31)CCCC2 | 0 | -18 | 1 | -1 | 2 | -4 | . | . | . | . | .
COc1ccc(NC(=O)CSc2nc3ccccc3c3nc4ccccc4n23)cc1 | 0 | -1 | 3 | 1 | 1 | 58* | -3 | 105 | . | . | . | DNMT1 confirm=5;Beacon interf=-7

Compound activity: PubChem BioAssay, several laboratories
